Source: publication PMC8958509 (Journal of Medicinal Chemistry, 2022)

What was measured:
H. pylori MMX 3719 = test: Spontaneous resistance frequency and MPC; assay type: cell-based, Helicobacter pylori
C. difficile MMX 4381 = test: Spontaneous resistance frequency and MPC; assay type: cell-based, Clostridioides difficile
[1] = tested on: clinical isolates of H. pylori, C. difficile, and G. vaginalis; test: MIC against contemporary clinical isolates; assay type: cell-based
Tissue distribution = assay type: in vivo, Sprague–Dawley rats
[2] = tested on: G. vaginalis contemporary clinical isolates; test: MIC against contemporary clinical isolates; assay type: cell-based, Gardnerella vaginalis
[3] = tested on: H. pylori Rif-resistant, Mtz-resistant strains; test: MIC comparison, H. pylori resistant mutant panel; assay type: cell-based, Helicobacter pylori
[4] = tested on: C. difficile contemporary clinical isolates; test: MIC against contemporary clinical isolates; assay type: cell-based, Clostridioides difficile
G. Vaginalis MMX 5973 = test: Spontaneous resistance frequency and MPC; assay type: cell-based, Gardnerella vaginalis
[5] = tested on: C. difficile UNT103-1 (VA11); test: Hamster C. difficile infection model; assay type: in vivo, Golden Syrian hamsters
Method in brief: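 Male Golden Syrian hamsters (80-90 g), singly housed, were infected orally by gavage three times with a sporulation-medium culture diluted to OD600 1 (~1.0 × 10^9 CFU/mL). […] Starting 18 h later (day 2), test compound, comparators or vehicle were given QD by oral gavage for 5 days. Survival was monitored through day 21.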

[6] = tested on: H. pylori SS1 (CagA+, VacA+); test: Mouse H. pylori infection model; assay type: in vivo, C57/BL6 mice; conditions: 45 mg/kg bid oral, 7 days, day 7
Method in brief: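 Male C57/BL6 mice (20-25 g) received 0.25 mL gavage inocula on three days (6.40, 6.90, 7.15 log₁₀ CFU). Inocula were 5-day Columbia laked-horse-blood-agar growth suspended in saline to OD530 1.5-2.0. From 7 days post-inoculation, test compound, controls or vehicle were dosed bid by gavage for 7 days. Stomach CFU were counted ~18-20 h post-dose on Dent-supplemented plates (microaerobic, 37 °C, 6-7 days); LOQ <2.35 log₁₀ CFU/stomach.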

[7] = tested on: H. pylori contemporary clinical isolates; test: MIC against contemporary clinical isolates; assay type: cell-based, Helicobacter pylori
[8] = H. pylori MMX 3719, conc. 0.5 μg/mL
[9] = H. pylori MMX 3719, conc. 1 μg/mL
[10] = H. pylori MMX 3719, conc. 2 μg/mL
[11] = H. pylori MMX 3719, conc. 4 μg/mL
[12] = C. difficile MMX 4381, conc. 1 μg/mL
[13] = C. difficile MMX 4381, conc. 2 μg/mL
[14] = C. difficile MMX 4381, conc. 4 μg/mL
[15] = C. difficile isolates China (N = 46)
[16] = C. difficile isolates USA (N = 50)
[17] = G. Vaginalis MMX 5973, conc. 0.5 μg/mL
[18] = G. Vaginalis MMX 5973, conc. 1 μg/mL
[19] = G. Vaginalis MMX 5973, conc. 2 μg/mL
[20] = G. Vaginalis MMX 5973, conc. 4 μg/mL
[21] = H. pylori isolates China (N = 49)

In the case of `CO[C@H]1/C=C/O[C@@]2(C)Oc3c(C)c(O)c4c(c3C2=O)C2=NC3(CCN(CCn5c([N+](=O)[O-])cnc5C)CC3)NC2=C(NC(=O)/C(C)=C\C=C\[C@H](C)[C@H](O)[C@@H](C)[C@@H](O)[C@@H](C)[C@H](OC(C)=O)[C@@H]1C)C4=O` [Compound 10, 4-Deoxy-3,4-[2-spiro-[1-[2-(2-methyl-5-nitro-imidazol-1-yl)ethyl]-piperidin-4-yl]]-(1H)-imidazo-(2,5-dihydro)rifamycin S], the “spontaneous frequency of mutation” value (H. pylori MMX 3719; H. pylori MMX 3719, all concentrations tested) is reported as < 5 × 10^–9 μg/mL, the “resistant colonies identified, mean” value (H. pylori MMX 3719; [8]) is reported as 0 and the “resistant colonies identified, test 1” value (H. pylori MMX 3719; [8]) is reported as 0. For the same compound, the “resistant colonies identified, test 2” value (H. pylori MMX 3719; [8]) was 0, the spontaneous resistance frequency (H. pylori MMX 3719; H. pylori MMX 3719, conc. 0.5 μg/mL, inoculum 1.90 × 10^8 CFU) was <5 × 10^–9 and the “resistant colonies identified, mean” value (H. pylori MMX 3719; [9]) was 0. The “resistant colonies identified, test 1” value (H. pylori MMX 3719; [9]) was 0, the “resistant colonies identified, test 2” value (H. pylori MMX 3719; [9]) was 0 and the spontaneous resistance frequency (H. pylori MMX 3719; [9]) was <5 × 10^–9. For the same compound, the “resistant colonies identified, mean” value (H. pylori MMX 3719; [10]) was 0, the “resistant colonies identified, test 1” value (H. pylori MMX 3719; [10]) was 0 and the “resistant colonies identified, test 2” value (H. pylori MMX 3719; [10]) was 0. The spontaneous resistance frequency (H. pylori MMX 3719; [10]) was <5 × 10^–9, the “resistant colonies identified, mean” value (H. pylori MMX 3719; [11]) was 0 and the “resistant colonies identified, test 1” value (H. pylori MMX 3719; [11]) was 0. For the same compound, the “resistant colonies identified, test 2” value (H. pylori MMX 3719; [11]) was 0, the spontaneous resistance frequency (H. pylori MMX 3719; [11]) was <5 × 10^–9 and the “resistant colonies identified, test 1” value (C. difficile MMX 4381; C. difficile MMX 4381, conc. 0.5 μg/mL) was 0. For the same compound, the spontaneous resistance frequency (C. difficile MMX 4381; C. difficile MMX 4381, conc. 0.5 μg/mL, inoculum 1.23 × 10^9 CFU) was 8 × 10^–10, the “resistant colonies identified, mean” value (C. difficile MMX 4381; [12]) was 0 and the “resistant colonies identified, test 1” value (C. difficile MMX 4381; [12]) was 0. The “resistant colonies identified, test 2” value (C. difficile MMX 4381; [12]) was 0, the spontaneous resistance frequency (C. difficile MMX 4381; [12]) was <8 × 10^–10 and the “resistant colonies identified, mean” value (C. difficile MMX 4381; [13]) was 0. The “resistant colonies identified, test 1” value (C. difficile MMX 4381; [13]) was 0, the “resistant colonies identified, test 2” value (C. difficile MMX 4381; [13]) was 0 and the spontaneous resistance frequency (C. difficile MMX 4381; [13]) was <8 × 10^–10. For the same compound, the “resistant colonies identified, mean” value (C. difficile MMX 4381; [14]) was 0, the “resistant colonies identified, test 1” value (C. difficile MMX 4381; [14]) was 0 and the “resistant colonies identified, test 2” value (C. difficile MMX 4381; [14]) was 0. The spontaneous resistance frequency (C. difficile MMX 4381; [14]) was <8 × 10^–10, the “spontaneous frequency of mutation” value (C. difficile MMX 4381; C. difficile MMX 4381, lowest concentration tested) was 8 × 10^–10 and the MIC90 [1] was < 1 µg/mL. The TNP-2198 concentration (Tissue distribution; ascites fluid, 24 h) was “BLOQ”, the TNP-2198 concentration (Tissue distribution; brain, 12 h) was “BLOQ” and the TNP-2198 concentration (Tissue distribution; brain, 24 h) was “BLOQ”. The TNP-2198 concentration (Tissue distribution; plasma, 24 h) was “BLOQ”, the TNP-2198 concentration (Tissue distribution; stomach content, 0.5 h) was 3,264,000 ng/g and the TNP-2198 concentration (Tissue distribution; stomach content, 2 h) was 1,750,320 ng/g. The TNP-2198 concentration (Tissue distribution; vaginal tissue, 24 h) was “BLOQ”, the MIC range ([2]; G. vaginalis isolates China (N = 24)) was ≤0.004 to 0.06 µg/mL and the MIC range ([2]; G. vaginalis isolates USA (N = 101)) was ≤0.004 to 0.06 µg/mL. For the same compound, the “fold more active than the 1:1 molar combination of the parent drugs” value ([3]; Mtz-resistant strain (CB1573)) was 1- to 125 fold, the “fold more active than the 1:1 molar combination of the parent drugs” value ([3]; Rif-resistant strains (CB1902, CB1903 and CB1614)) was 4- to 128 fold and the “fold more active than Rif, Rbt, or Mtz” value ([3]; dual Rif-resistant, Mtz-resistant strains (CB1771 and CB1893)) was 32- to 64 fold. The MIC range [4, 15] was ≤0.06 to 2 µg/mL, the MIC range [4, 16] was ≤0.002 to 4 µg/mL and the “resistant colonies identified, mean” value (G. Vaginalis MMX 5973; [17]) was 0. For the same compound, the “resistant colonies identified, test 1” value (G. Vaginalis MMX 5973; [17]) was 0, the “resistant colonies identified, test 2” value (G. Vaginalis MMX 5973; [17]) was 0 and the spontaneous resistance frequency (G. Vaginalis MMX 5973; G. Vaginalis MMX 5973, conc. 0.5 μg/mL, inoculum 4.50 × 10^8 CFU) was <2 × 10^–9. For the same compound, the “resistant colonies identified, mean” value (G. Vaginalis MMX 5973; [18]) was 0, the “resistant colonies identified, test 1” value (G. Vaginalis MMX 5973; [18]) was 0 and the “resistant colonies identified, test 2” value (G. Vaginalis MMX 5973; [18]) was 0. The spontaneous resistance frequency (G. Vaginalis MMX 5973; [18]) was <2 × 10^–9, the “resistant colonies identified, mean” value (G. Vaginalis MMX 5973; [19]) was 0 and the “resistant colonies identified, test 1” value (G. Vaginalis MMX 5973; [19]) was 0. The “resistant colonies identified, test 2” value (G. Vaginalis MMX 5973; [19]) was 0, the spontaneous resistance frequency (G. Vaginalis MMX 5973; [19]) was <2 × 10^–9 and the “resistant colonies identified, mean” value (G. Vaginalis MMX 5973; [20]) was 0. For the same compound, the “resistant colonies identified, test 1” value (G. Vaginalis MMX 5973; [20]) was 0, the “resistant colonies identified, test 2” value (G. Vaginalis MMX 5973; [20]) was 0 and the spontaneous resistance frequency (G. Vaginalis MMX 5973; [20]) was <2.00 × 10^–9. The “spontaneous frequency of mutation” value (G. Vaginalis MMX 5973; G. vaginalis MMX 5973, all concentrations tested) was < 2 × 10^–9 μg/mL, the mortality ([5]; 5 mg/kg QD oral, days 7–9) was 10–30% and the survival ([5]; 5 mg/kg QD oral, during the 5-day dosing regimen) was 100%. The survival ([5]; 15 mg/kg QD oral days 2–6, through day 21) was 100%, the survival ([5]; 45 mg/kg QD oral days 2–6, through day 21) was 100% and the “mean bacterial stomach titer” value [6] was 1.70 log10 CFU. For the same compound, the MIC range [7, 21] was ≤0.002 to 1 µg/mL and the MIC range ([7]; H. pylori isolates USA (N = 200)) was ≤0.001 to 2 µg/mL.

For `Cc1ncc([N+](=O)[O-])n1CCO` [metronidazole, reference compound], the MIC range [4, 15] was ≤0.06 to 32 µg/mL, the MIC range [4, 16] was 0.12 to 4 µg/mL and the mortality ([5]; 100 mg/kg QD oral, by day 4) was 100%.

In the case of `CO[C@H]1/C=C/O[C@@]2(C)Oc3c(C)c(O)c4c(O)c(c(/C=N/N5CCN(C)CC5)c(O)c4c3C2=O)NC(=O)/C(C)=C\C=C\[C@H](C)[C@H](O)[C@@H](C)[C@@H](O)[C@@H](C)[C@H](OC(C)=O)[C@@H]1C` [rifampin, reference compound], the MIC range [7, 21] is reported as ≤0.06 to 64 µg/mL.
